According to ChEMBL document CHEMBL1949585, “Design, synthesis and evaluation of telomerase inhibitory, hTERT repressing, and anti-proliferation activities of symmetrical 1,8-disubstituted amidoanthraquinones” (Eur J Med Chem, 2012):

Tests used:
UO-31 = experiment: Cytotoxicity against human UO31 cells assessed as cell growth at 10 uM relative to control; type: functional; details: read-out: Activity
In short: (§1)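 Run in the NCI 60-cell human tumour panel. Cells were exposed to 10 µM compound, and growth was given as a percentage of untreated control cells set to 100%.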

A498 = experiment: Cytotoxicity against human A498 cells assessed as cell growth at 10 uM relative to control; type: functional; details: read-out: Activity
In short: (§2)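 Single-concentration screen in the NCI 60 human tumour cell line panel covering nine cancer types. Values are the mean growth percentage of compound-treated cells, with untreated control cells set as 100%.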

BT-549 = experiment: Cytotoxicity against human BT549 cells assessed as cell growth at 10 uM relative to control; type: functional; details: read-out: Activity; in short: as §2
SNB-75 = experiment: Cytotoxicity against human SNB75 cells assessed as cell growth at 10 uM relative to control; type: functional; details: read-out: Activity; in short: as §1
MDA-MB-468 = experiment: Cytotoxicity against human MDA-MB-468 cells assessed as cell growth at 10 uM relative to control; type: functional; details: read-out: Activity; in short: as §2
OVCAR-4 = experiment: Cytotoxicity against human OVCAR4 cells assessed as cell growth at 10 uM relative to control; type: functional; details: read-out: Activity; in short: as §2
SF-295 = experiment: Cytotoxicity against human SF295 cells assessed as cell growth at 10 uM relative to control; type: functional; details: read-out: Activity; in short: as §2
SN12C = experiment: Cytotoxicity against human SN12C cells assessed as cell growth at 10 uM relative to control; type: functional; details: read-out: Activity; in short: as §2
[1] = Inhibition of human TERT expression in H1299 cells at 100 uM after 24 hrs by secreted alkaline phosphatase reporter gene assay relative to control; values are per cent of control; details: NCI-H1299
T47D = experiment: Cytotoxicity against human T47D cells assessed as cell growth at 10 uM relative to control; type: functional; details: read-out: Activity; in short: as §1
[2] = Cytotoxicity against human Hs 578T cells assessed as cell growth at 10 uM relative to control; type: functional; details: read-out: Activity; in short: as §2
A549 = experiment: Cytotoxicity against human A549 cells assessed as cell growth at 10 uM relative to control; type: functional; details: read-out: Activity; in short: as §2
MOLT-4 = experiment: Cytotoxicity against human MOLT4 cells assessed as cell growth at 10 uM relative to control; type: functional; details: read-out: Activity; in short: as §2
RPMI-8226 = experiment: Cytotoxicity against human RPMI8226 cells assessed as cell growth at 10 uM relative to control; type: functional; details: read-out: Activity; in short: as §2
CCRF-CEM = experiment: Cytotoxicity against human CCRF-CEM cells assessed as cell growth at 10 uM relative to control; type: functional; details: read-out: Activity; in short: as §2
HOP-92 = experiment: Cytotoxicity against human HOP92 cells assessed as cell growth at 10 uM relative to control; type: functional; details: read-out: Activity; in short: as §2
M14 = experiment: Cytotoxicity against human M14 cells assessed as cell growth at 10 uM relative to control; type: functional; details: read-out: Activity; in short: as §2
NCI-H522 = experiment: Cytotoxicity against human NCI-H522 cells assessed as cell growth at 10 uM relative to control; type: functional; details: read-out: Activity; in short: as §2
SK-MEL-28 = experiment: Cytotoxicity against human SK-MEL-28 cells assessed as cell growth at 10 uM relative to control; type: functional; details: read-out: Activity; in short: as §2
SK-MEL-5 = experiment: Cytotoxicity against human SK-MEL-5 cells assessed as cell growth at 10 uM relative to control; type: functional; details: read-out: Activity; in short: as §2
SW-620 = experiment: Cytotoxicity against human SW620 cells assessed as cell growth at 10 uM relative to control; type: functional; details: read-out: Activity; in short: as §1
MCF7 = experiment: Cytotoxicity against human MCF7 cells assessed as cell growth at 10 uM relative to control; type: functional; details: read-out: Activity; in short: as §2
LOX IMVI = experiment: Cytotoxicity against human LOXIMVI cells assessed as cell growth at 10 uM relative to control; type: functional; details: read-out: Activity; in short: as §2
SNB-19 = experiment: Cytotoxicity against human SNB19 cells assessed as cell growth at 10 uM relative to control; type: functional; details: read-out: Activity; in short: as §1
SK-OV-3 = experiment: Cytotoxicity against human SKOV3 cells assessed as cell growth at 10 uM relative to control; type: functional; details: read-out: Activity; in short: as §2
HCC 2998 = experiment: Cytotoxicity against human HCC2998 cells assessed as cell growth at 10 uM relative to control; type: functional; details: read-out: Activity; in short: as §2
OVCAR-3 = experiment: Cytotoxicity against human OVCAR3 cells assessed as cell growth at 10 uM relative to control; type: functional; details: read-out: Activity; in short: as §2
SF-268 = experiment: Cytotoxicity against human SF268 cells assessed as cell growth at 10 uM relative to control; type: functional; details: read-out: Activity; in short: as §2
[3] = Cytotoxicity against human H1299 cells assessed as cell growth at 100 uM after 48 hrs by MTT assay; type: functional; details: NCI-H1299, 48 h, read-out: Activity
In short: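 H1299 non-small lung cancer cells were grown in RPMI 1640 with 10% FBS and penicillin/streptomycin at 37 °C in 5% CO2. About 2×10³ cells were seeded per well and held 24 h, then washed with PBS and given fresh medium. Compound, freshly dissolved in DMSO and diluted in complete medium, was added for 48 h. MTT was read at 550 nm after SDS/DMF lysis at 37 °C for 16 h. Values are from three experiments, untreated = 100%, ±SD.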

HCT-15 = experiment: Cytotoxicity against human HCT15 cells assessed as cell growth at 10 uM relative to control; type: functional; details: read-out: Activity; in short: as §2
NCI-H322M = experiment: Cytotoxicity against human NCI-H322M cells assessed as cell growth at 10 uM relative to control; type: functional; details: read-out: Activity; in short: as §2
KM12 = experiment: Cytotoxicity against human KM12 cells assessed as cell growth at 10 uM relative to control; type: functional; details: read-out: Activity; in short: as §2
UACC-257 = experiment: Cytotoxicity against human UACC257 cells assessed as cell growth at 10 uM relative to control; type: functional; details: read-out: Activity; in short: as §1
CAKI-1 = experiment: Cytotoxicity against human CAKI-1 cells assessed as cell growth at 10 uM relative to control; type: functional; details: read-out: Activity; in short: as §2
TK-10 = experiment: Cytotoxicity against human TK10 cells assessed as cell growth at 10 uM relative to control; type: functional; details: read-out: Activity; in short: as §1
K562 = experiment: Cytotoxicity against human K562 cells assessed as cell growth at 10 uM relative to control; type: functional; details: read-out: Activity; in short: as §2
[4] = Inhibition of human TERT expression in H1299 cells at 1 uM after 24 hrs by secreted alkaline phosphatase reporter gene assay relative to control; values are per cent of control; details: NCI-H1299
COLO 205 = experiment: Cytotoxicity against human COLO205 cells assessed as cell growth at 10 uM relative to control; type: functional; details: read-out: Activity; in short: as §2
PC-3 = experiment: Cytotoxicity against human PC3 cells assessed as cell growth at 10 uM relative to control; type: functional; details: read-out: Activity; in short: as §2
[5] = Inhibition of human TERT expression in H1299 cells at 10 uM after 24 hrs by secreted alkaline phosphatase reporter gene assay relative to control; values are per cent of control; details: NCI-H1299
HOP-62 = experiment: Cytotoxicity against human HOP62 cells assessed as cell growth at 10 uM relative to control; type: functional; details: read-out: Activity; in short: as §2
EKVX = experiment: Cytotoxicity against human EKVX cells assessed as cell growth at 10 uM relative to control; type: functional; details: read-out: Activity; in short: as §2
OVCAR-5 = experiment: Cytotoxicity against human OVCAR5 cells assessed as cell growth at 10 uM relative to control; type: functional; details: read-out: Activity; in short: as §2
MDA-MB-435 = experiment: Cytotoxicity against human MDA-MB-435 cells assessed as cell growth at 10 uM relative to control; type: functional; details: read-out: Activity; in short: as §2
SF-539 = experiment: Cytotoxicity against human SF539 cells assessed as cell growth at 10 uM relative to control; type: functional; details: read-out: Activity; in short: as §2

CCN(CC)CC(=O)Nc1cccc2c1C(=O)c1c(NC(=O)CN(CC)CC)cccc1C2=O
growth at 10 µM (UO-31): 87.3% | growth at 10 µM (A498): 93.3% | growth at 10 µM (BT-549): 97.4% | growth at 10 µM (SNB-75): 81.7% | growth at 10 µM (MDA-MB-468): 86.6% | growth at 10 µM (OVCAR-4): 91.3% | growth at 10 µM (SF-295): 88.9% | growth at 10 µM (SN12C): 92.1% | level, % of control [1]: 42% | growth at 10 µM (T47D): 84.8% | growth at 10 µM [2]: 111% | growth at 10 µM (A549): 91.7% | growth at 10 µM (MOLT-4): 91.2% | growth at 10 µM (RPMI-8226): 68.5% | growth at 10 µM (CCRF-CEM): 84.6% | growth at 10 µM (HOP-92): 93.5% | growth at 10 µM (M14): 98.6% | growth at 10 µM (NCI-H522): 88% | growth at 10 µM (SK-MEL-28): 117% | growth at 10 µM (SK-MEL-5): 101% | growth at 10 µM (SW-620): 104% | growth at 10 µM (MCF7): 88.7% | growth at 10 µM (LOX IMVI): 89.3% | growth at 10 µM (SNB-19): 94.1% | growth at 10 µM (SK-OV-3): 103% | growth at 10 µM (HCC 2998): 103% | growth at 10 µM (OVCAR-3): 161% | growth at 10 µM (SF-268): 138% | growth at 100 µM [3]: 50% | growth at 10 µM (HCT-15): 93.4% | growth at 10 µM (NCI-H322M): 93.8% | growth at 10 µM (KM12): 119% | growth at 10 µM (UACC-257): 105% | growth at 10 µM (CAKI-1): 88.3% | growth at 10 µM (TK-10): 105% | growth at 10 µM (K562): 106% | level, % of control [4]: 86% | growth at 10 µM (COLO 205): 114% | growth at 10 µM (PC-3): 89.1% | level, % of control [5]: 84% | growth at 10 µM (HOP-62): 88.3% | growth at 10 µM (EKVX): 104% | growth at 10 µM (OVCAR-5): 101% | growth at 10 µM (MDA-MB-435): 103% | growth at 10 µM (SF-539): 91.7%

COC(=O)CNCC(=O)Nc1cccc2c1C(=O)c1c(NC(=O)CNCC(=O)OC)cccc1C2=O
growth at 10 µM (UO-31): 88.9% | growth at 10 µM (A498): 85.2% | growth at 10 µM (BT-549): 99.9% | growth at 10 µM (SNB-75): 89.9% | growth at 10 µM (MDA-MB-468): 83.8% | growth at 10 µM (OVCAR-4): 87.7% | growth at 10 µM (SF-295): 97.2% | growth at 10 µM (SN12C): 90.4% | level, % of control [1]: 12% | growth at 10 µM (T47D): 83.8% | growth at 10 µM [2]: 104% | growth at 10 µM (A549): 94.3% | growth at 10 µM (MOLT-4): 83.8% | growth at 10 µM (RPMI-8226): 37.4% | growth at 10 µM (CCRF-CEM): 64.4% | growth at 10 µM (HOP-92): 75.8% | growth at 10 µM (M14): 113% | growth at 10 µM (NCI-H522): 96.8% | growth at 10 µM (SK-MEL-28): 127% | growth at 10 µM (SK-MEL-5): 94.3% | growth at 10 µM (SW-620): 109% | growth at 10 µM (MCF7): 89.5% | growth at 10 µM (LOX IMVI): 88.2% | growth at 10 µM (SNB-19): 95.3% | growth at 10 µM (SK-OV-3): 104% | growth at 10 µM (HCC 2998): 106% | growth at 10 µM (OVCAR-3): 89.9% | growth at 10 µM (SF-268): 100% | growth at 100 µM [3]: 68% | growth at 10 µM (HCT-15): 94.3% | growth at 10 µM (NCI-H322M): 94.5% | growth at 10 µM (KM12): 107% | growth at 10 µM (UACC-257): 92.4% | growth at 10 µM (CAKI-1): 83.8% | growth at 10 µM (TK-10): 84.9% | growth at 10 µM (K562): 97.1% | level, % of control [4]: 111% | growth at 10 µM (COLO 205): 102% | growth at 10 µM (PC-3): 76.6% | level, % of control [5]: 93% | growth at 10 µM (HOP-62): 108% | growth at 10 µM (EKVX): 104% | growth at 10 µM (OVCAR-5): 106% | growth at 10 µM (MDA-MB-435): 102% | growth at 10 µM (SF-539): 91.9%
